ChEMBL document CHEMBL4689842, “EUbOPEN Chemogenomics Library wave 1” (2021)

Test system: Fibroblast
Test: Multiplex assay against human fibroblast
Format: toxicity, cell-based
How it was run: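 Phenotypes for tubulin, mitochondrial mass and membrane permeability are expressed as per cents of healthy-nucleus cells. Cells were stained live at seeding with Hoechst33342, BioTracker Green Microtubule Cytoskeleton Dye, MitoTracker Red and Annexin V Alexa Fluor 680, then imaged after compound addition on a CQ1 microscope at 37°C and 5% CO2. Machine-learning gating in CellPathfinder separated Hoechst high-intensity objects from normal cells, divided normal cells by nuclear state (healthy, pyknosed, fragmented) and divided pyknosed cells into mitotic or apoptotic.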

[1] = 12 h, 1 µM, compound concentration 1 uM, replicate 1
[2] = 12 h, 1 µM, compound concentration 1 uM, replicate 2
[3] = 12 h, 10 µM, compound concentration 10 uM, replicate 1
[4] = 12 h, 10 µM, compound concentration 10 uM, replicate 2
[5] = 24 h, 1 µM, compound concentration 1 uM, replicate 1
[6] = 24 h, 1 µM, compound concentration 1 uM, replicate 2
[7] = 24 h, 10 µM, compound concentration 10 uM, replicate 1
[8] = 24 h, 10 µM, compound concentration 10 uM, replicate 2
[9] = 48 h, 1 µM, compound concentration 1 uM, replicate 1
[10] = 48 h, 1 µM, compound concentration 1 uM, replicate 2
[11] = 48 h, 10 µM, compound concentration 10 uM, replicate 1
[12] = 48 h, 10 µM, compound concentration 10 uM, replicate 2

COc1cc(N2CCN(C)CC2)ccc1Nc1ncc2c(n1)N(C)c1ccccc1C(=O)N2C
Population Apoptotic (%) [1]: 58%
Population Fragmented Nuclei (%) [1]: 25%
Population Healthy Nuclei (%) [1]: 41%
Population Hoechst High Intensity Objects (%) [1]: 11%
Population Membrane Permeable-Phenotype (%) [1]: 14%
Population Mitochondria Different-Phenotype (%) [1]: 12%
Population Mitotic Cells (%) [1]: 41%
Population Normal (%) [1]: 88%
Population Pyknosed Nuclei (%) [1]: 32%
Population Tubulin-Different-Phenotype (%) [1]: 28%
Total Cell Count [1]: 135
Population Apoptotic (%) [2]: 40%
Population Fragmented Nuclei (%) [2]: 5%
Population Healthy Nuclei (%) [2]: 82%
Population Hoechst High Intensity Objects (%) [2]: 4%
Population Membrane Permeable-Phenotype (%) [2]: 9%
Population Mitochondria Different-Phenotype (%) [2]: 21%
Population Mitotic Cells (%) [2]: 60%
Population Normal (%) [2]: 95%
Population Pyknosed Nuclei (%) [2]: 12%
Population Tubulin-Different-Phenotype (%) [2]: 15%
Total Cell Count [2]: 104
Population Apoptotic (%) [3]: 65%
Population Fragmented Nuclei (%) [3]: 32%
Population Healthy Nuclei (%) [3]: 38%
Population Hoechst High Intensity Objects (%) [3]: 20%
Population Membrane Permeable-Phenotype (%) [3]: 17%
Population Mitochondria Different-Phenotype (%) [3]: 35%
Population Mitotic Cells (%) [3]: 34%
Population Normal (%) [3]: 79%
Population Pyknosed Nuclei (%) [3]: 28%
Population Tubulin-Different-Phenotype (%) [3]: 82%
Total Cell Count [3]: 127
Population Apoptotic (%) [4]: 66%
Population Fragmented Nuclei (%) [4]: 15%
Population Healthy Nuclei (%) [4]: 61%
Population Hoechst High Intensity Objects (%) [4]: 5%
Population Membrane Permeable-Phenotype (%) [4]: 21%
Population Mitochondria Different-Phenotype (%) [4]: 96%
Population Mitotic Cells (%) [4]: 33%
Population Normal (%) [4]: 94%
Population Pyknosed Nuclei (%) [4]: 23%
Population Tubulin-Different-Phenotype (%) [4]: 100%
Total Cell Count [4]: 42
Population Apoptotic (%) [5]: 60%
Population Fragmented Nuclei (%) [5]: 22%
Population Healthy Nuclei (%) [5]: 57%
Population Hoechst High Intensity Objects (%) [5]: 10%
Population Membrane Permeable-Phenotype (%) [5]: 17%
Population Mitochondria Different-Phenotype (%) [5]: 6%
Population Mitotic Cells (%) [5]: 39%
Population Normal (%) [5]: 89%
Population Pyknosed Nuclei (%) [5]: 19%
Population Tubulin-Different-Phenotype (%) [5]: 26%
Total Cell Count [5]: 159
Population Apoptotic (%) [6]: 50%
Population Fragmented Nuclei (%) [6]: 9%
Population Healthy Nuclei (%) [6]: 75%
Population Hoechst High Intensity Objects (%) [6]: 6%
Population Membrane Permeable-Phenotype (%) [6]: 6%
Population Mitochondria Different-Phenotype (%) [6]: 12%
Population Mitotic Cells (%) [6]: 50%
Population Normal (%) [6]: 93%
Population Pyknosed Nuclei (%) [6]: 14%
Population Tubulin-Different-Phenotype (%) [6]: 6%
Total Cell Count [6]: 101
Population Apoptotic (%) [7]: 60%
Population Fragmented Nuclei (%) [7]: 38%
Population Healthy Nuclei (%) [7]: 52%
Population Hoechst High Intensity Objects (%) [7]: 20%
Population Membrane Permeable-Phenotype (%) [7]: 5%
Population Mitochondria Different-Phenotype (%) [7]: 43%
Population Mitotic Cells (%) [7]: 40%
Population Normal (%) [7]: 79%
Population Pyknosed Nuclei (%) [7]: 9%
Population Tubulin-Different-Phenotype (%) [7]: 74%
Total Cell Count [7]: 140
Population Apoptotic (%) [8]: 76%
Population Fragmented Nuclei (%) [8]: 11%
Population Healthy Nuclei (%) [8]: 63%
Population Hoechst High Intensity Objects (%) [8]: 8%
Population Membrane Permeable-Phenotype (%) [8]: 30%
Population Mitochondria Different-Phenotype (%) [8]: 93%
Population Mitotic Cells (%) [8]: 23%
Population Normal (%) [8]: 91%
Population Pyknosed Nuclei (%) [8]: 25%
Population Tubulin-Different-Phenotype (%) [8]: 66%
Total Cell Count [8]: 44
Population Apoptotic (%) [9]: 54%
Population Fragmented Nuclei (%) [9]: 34%
Population Healthy Nuclei (%) [9]: 58%
Population Hoechst High Intensity Objects (%) [9]: 14%
Population Membrane Permeable-Phenotype (%) [9]: 19%
Population Mitochondria Different-Phenotype (%) [9]: 1%
Population Mitotic Cells (%) [9]: 45%
Population Normal (%) [9]: 85%
Population Pyknosed Nuclei (%) [9]: 7%
Population Tubulin-Different-Phenotype (%) [9]: 29%
Total Cell Count [9]: 176
Population Apoptotic (%) [10]: 100%
Population Fragmented Nuclei (%) [10]: 25%
Population Healthy Nuclei (%) [10]: 72%
Population Hoechst High Intensity Objects (%) [10]: 7%
Population Membrane Permeable-Phenotype (%) [10]: 10%
Population Mitotic Cells (%) [10]: 0%
Population Normal (%) [10]: 92%
Population Pyknosed Nuclei (%) [10]: 1%
Population Tubulin-Different-Phenotype (%) [10]: 28%
Total Cell Count [10]: 83
Population Apoptotic (%) [11]: 85%
Population Fragmented Nuclei (%) [11]: 49%
Population Healthy Nuclei (%) [11]: 45%
Population Hoechst High Intensity Objects (%) [11]: 28%
Population Membrane Permeable-Phenotype (%) [11]: 7%
Population Mitochondria Different-Phenotype (%) [11]: 12%
Population Mitotic Cells (%) [11]: 14%
Population Normal (%) [11]: 71%
Population Pyknosed Nuclei (%) [11]: 4%
Population Tubulin-Different-Phenotype (%) [11]: 44%
Total Cell Count [11]: 201
Population Apoptotic (%) [12]: 100%
Population Fragmented Nuclei (%) [12]: 39%
Population Healthy Nuclei (%) [12]: 58%
Population Hoechst High Intensity Objects (%) [12]: 18%
Population Membrane Permeable-Phenotype (%) [12]: 5%
Population Mitochondria Different-Phenotype (%) [12]: 8%
Population Mitotic Cells (%) [12]: 0%
Population Normal (%) [12]: 81%
Population Pyknosed Nuclei (%) [12]: 2%
Population Tubulin-Different-Phenotype (%) [12]: 62%
Total Cell Count [12]: 188
